Among the data in ChEMBL document CHEMBL1817651, “Neuroprotective effects of linarin through activation of the PI3K/Akt pathway in amyloid-β-induced neuronal cell death” (2011) are inhibition and Activity values, retold here.

Active and inactive are the calls of the source. The rule behind the calls is not given here.

Assay [1] concerns PC-12. The experiment in a line: Inhibition of amyloid beta-induced mitochondrial dysfunction in rat PC12 cells at 0.1 to 10 uM administered 1 hr prior to amyloid beta challenge measured after 24 hrs using JC1 fluorescent dye based flow cytometeric analysis. Type of assay: functional, cell-based. The procedure, abridged:
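Cells were loaded with JC-1 for 20 min at 37 °C, pelleted at 600g, resuspended in PBS and analysed by flow cytometry on FL1 (525 nm) and FL2 (575 nm). Membrane potential was expressed as the green/red fluorescence ratio. Mean ± SD, triplicate.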
(In general: A flow cytometer gives signals particle by particle.)

Assay [2] deals with RAC-alpha serine/threonine-protein kinase (Rattus norvegicus) (UniProt P47196). The experiment in a line: Induction of PIK3-mediated Akt phosphorylation in amyloid beta-induced rat PC12 cells at 10 uM, treated 1 hrs prior to amyloid beta challenge measured after 24 hrs by Western blotting in presence of PI3K inhibitor LY294002 before compound addition. Type of assay: cell-based. The conditions noted are these: PC-12. The procedure, abridged:
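Lysates (20 or 30 µg) were run on 12% SDS-PAGE and immunoblotted for p-Akt and total Akt (1:1000) with ECL detection. Densitometry, mean ± SD of triplicate experiments.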
For orientation: In western blotting, separated proteins are transferred to a membrane and probed.

In assay [3] the test system is PC-12. The experiment in a line: Neuroprotective effect against amyloid beta-induced apoptosis in rat PC12 cells assessed as upregulation of PI3K-mediated Akt phosphorylation administered 1 hr prior to amyloid beta challenge measured after 24 hrs by Western blotting. Type of assay: functional, cell-based. The procedure, abridged:
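Lysate protein (20 or 30 µg) was run on 12% SDS-PAGE and blotted to nitrocellulose. Blots were probed for p-Akt Ser473 and total Akt (1:1000), with β-actin or GAPDH as loading control, and detected by ECL. Densitometry, mean ± SD, triplicate.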

The target of assay [4] is T1, Acetylcholinesterase (Rattus norvegicus) (UniProt P37136).
T1 sequence (whole entry): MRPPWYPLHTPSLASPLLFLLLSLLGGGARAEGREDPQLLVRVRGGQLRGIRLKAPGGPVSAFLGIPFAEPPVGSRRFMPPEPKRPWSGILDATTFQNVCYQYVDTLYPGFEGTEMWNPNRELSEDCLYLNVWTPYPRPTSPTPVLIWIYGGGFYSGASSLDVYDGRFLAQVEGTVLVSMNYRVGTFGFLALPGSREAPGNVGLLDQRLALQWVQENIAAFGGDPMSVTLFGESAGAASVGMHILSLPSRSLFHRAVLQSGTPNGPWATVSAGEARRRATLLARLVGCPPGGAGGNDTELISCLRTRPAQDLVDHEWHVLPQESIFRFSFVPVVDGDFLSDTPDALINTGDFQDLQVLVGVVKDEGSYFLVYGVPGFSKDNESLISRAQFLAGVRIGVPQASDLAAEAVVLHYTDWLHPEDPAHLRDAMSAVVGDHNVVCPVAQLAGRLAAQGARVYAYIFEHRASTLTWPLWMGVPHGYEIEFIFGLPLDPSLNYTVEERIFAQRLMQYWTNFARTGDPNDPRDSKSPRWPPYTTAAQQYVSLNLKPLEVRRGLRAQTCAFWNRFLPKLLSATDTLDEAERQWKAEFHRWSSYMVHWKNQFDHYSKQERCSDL
The experiment in a line: Inhibition of AChE activity in amyloid beta25-35-induced rat PC12 cells at 0.1 to 10 uM, 1 hrs prior to induction after 24 hrs by Ellman assay. Type of assay: cell-based. To be noted: PC-12. The procedure, abridged: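 Rat PC12 cells in DMEM/10% FBS, serum-starved 12 h, were pretreated 1 h, then exposed 24 h to 30 µM Aβ25-35 (1 mM in water, pre-aggregated 72 h at 37 °C). Lysates were made in high ionic strength buffer (1 M NaCl, Triton X-100, EDTA) and spun 12,000 rpm 20 min at 4 °C. AChE activity in the supernatant was read by Ellman method; three independent experiments.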
For orientation: Ellman's reagent forms a yellow product with free thiols.

The test system of assay [5] is PC-12. The experiment in a line: Inhibition of amyloid beta-induced apoptosis in rat PC12 cells assessed as decrease in caspase-3 dependent cleavage of Ac-DEVD-pNA administered 1 hr prior to amyloid beta challenge measured after 24 hrs by spectrophotometric analysis. It is filed as functional, cell-based. The procedure, abridged: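 Released pNA was read at 405 nm. Activity was normalised to protein and expressed as fold over control cells. Mean ± SD of triplicate experiments.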

Assay [6] has as its target Glycogen synthase kinase-3 beta (Rattus norvegicus) (UniProt P18266). The experiment in a line: Increase in GSK3 beta phosphorylation at Ser9 in amyloid beta-induced rat PC12 cells at 0.1 to 10 uM administered 1 hrs prior to amyloid beta challenge measured after 24 hrs by Western blotting. Type of assay: cell-based. The conditions noted are these: PC-12. The procedure, abridged: (§1)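 Lysates (20 or 30 µg) were run on 12% SDS-PAGE and immunoblotted for pSer9 GSK-3β and total GSK-3β (1:1000), with β-actin or GAPDH as loading control. Blots shown represent three independent experiments.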

In assay [7] the test system is PC-12. The experiment in a line: Neuroprotective activity in amyloid beta-induced rat PC12 cells assessed as increase of Bcl-2 expression at 0.1 to 10 uM administered 1 hrs prior to amyloid beta challenge measured after 24 hrs by Western blotting. Type of assay: functional, cell-based. The procedure, abridged:
(§2)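 Lysates (20 or 30 µg) were separated on 12% gels, blotted and probed with anti-Bcl-2 (1:200), with β-actin or GAPDH as loading control. Detection was by ECL.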

The subject of assay [8] is PC-12. The experiment in a line: Cytoprotective activity in amyloid beta-induced apoptosis in rat PC12 cells at 10 uM administered 1 hr prior to amyloid beta challenge measured after 24 hrs by using Annexin V/PI staining based flow cytometric analysis. Type of assay: functional. The procedure, abridged:
(§3)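 Cells were stained with Annexin V-FITC/PI for 15 min in the dark at room temperature and analysed by flow cytometry. Annexin+/PI− cells were scored early apoptotic and double-positive cells late apoptotic. Mean ± SD of triplicate independent experiments.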

The subject of assay [9] is PC-12. The experiment in a line: Cytoprotective activity in amyloid beta-induced apoptosis in rat PC12 cells administered 1 hr prior to amyloid beta challenge measured after 24 hrs by using Annexin V/PI staining based flow cytometric analysis. Type of assay: functional, cell-based. The procedure, abridged: as §3
The target in assay [10] is Glycogen synthase kinase-3 beta (Rattus norvegicus) (UniProt P18266). The experiment in a line: Increase in GSK3 beta phosphorylation at Ser9 in amyloid beta-induced rat PC12 cells at 0.1 to 10 uM administered 1 hrs prior to amyloid beta challenge measured after 24 hrs by Western blotting pretreated with PI3K inhibitor LY294002 before compound addition. Type of assay: cell-based. The conditions noted are these: PC-12. The procedure, abridged:
as §1

For assay [11], the system named is PC-12. The experiment in a line: Neuroprotective effect against amyloid beta-induced rat PC12 cells assessed as increase of Bcl-2 expression at 0.1 to 10 uM administered 1 hrs prior to amyloid beta challenge measured after 24 hrs by Western blotting pretreated with PI3K inhibitor LY294002 before compound addition. Type of assay: functional, cell-based. The procedure, abridged: as §2

The test system of assay [12] is PC-12. The experiment in a line: Cytoprotective activity in amyloid beta-induced apoptosis in rat PC12 cells at 1 uM administered 1 hr prior to amyloid beta challenge measured after 24 hrs by using Annexin V/PI staining based flow cytometric analysis. It is filed as functional. The procedure, abridged: as §3
Assay [13] concerns PC-12. The experiment in a line: Cytoprotective activity in amyloid beta-induced apoptosis in rat PC12 cells at 0.1 uM administered 1 hr prior to amyloid beta challenge measured after 24 hrs by using Annexin V/PI staining based flow cytometric analysis. It is filed as functional. The procedure, abridged: as §3
The subject of assay [14] is PC-12. The experiment in a line: Neuroprotective activity in amyloid beta-induced cytotoxicity in rat PC12 cells assessed as cell viability pretreated 1 hrs prior to amyloid beta challenge measured after 24 hrs by MTT assay. It is filed as functional, cell-based. The procedure, abridged:
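PC12 cells at 0.5 × 10^4 per well, serum-starved 12 h, then pretreated 1 h with 0.1, 1.0 or 10 µM. Viability was read by MTT (5 mg/ml, 4 h, 37 °C), with formazan dissolved in DMSO and A570 measured. Mean ± SD of triplicate experiments.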

Sequence of Glycogen synthase kinase-3 beta (Rattus norvegicus) (P18266 whole entry, looked up): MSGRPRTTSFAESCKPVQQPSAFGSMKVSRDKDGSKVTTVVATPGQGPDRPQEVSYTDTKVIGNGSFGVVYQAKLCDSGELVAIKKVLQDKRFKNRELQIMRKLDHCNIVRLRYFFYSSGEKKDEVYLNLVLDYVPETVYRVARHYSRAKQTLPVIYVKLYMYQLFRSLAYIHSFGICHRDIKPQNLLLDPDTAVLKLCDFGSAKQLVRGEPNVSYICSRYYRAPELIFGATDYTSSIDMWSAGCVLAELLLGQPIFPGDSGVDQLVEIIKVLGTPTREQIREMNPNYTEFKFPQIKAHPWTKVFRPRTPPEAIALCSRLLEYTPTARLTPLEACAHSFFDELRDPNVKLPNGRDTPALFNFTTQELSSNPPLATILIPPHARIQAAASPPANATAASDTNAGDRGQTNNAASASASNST
Sequence of RAC-alpha serine/threonine-protein kinase (Rattus norvegicus) (P47196 whole entry): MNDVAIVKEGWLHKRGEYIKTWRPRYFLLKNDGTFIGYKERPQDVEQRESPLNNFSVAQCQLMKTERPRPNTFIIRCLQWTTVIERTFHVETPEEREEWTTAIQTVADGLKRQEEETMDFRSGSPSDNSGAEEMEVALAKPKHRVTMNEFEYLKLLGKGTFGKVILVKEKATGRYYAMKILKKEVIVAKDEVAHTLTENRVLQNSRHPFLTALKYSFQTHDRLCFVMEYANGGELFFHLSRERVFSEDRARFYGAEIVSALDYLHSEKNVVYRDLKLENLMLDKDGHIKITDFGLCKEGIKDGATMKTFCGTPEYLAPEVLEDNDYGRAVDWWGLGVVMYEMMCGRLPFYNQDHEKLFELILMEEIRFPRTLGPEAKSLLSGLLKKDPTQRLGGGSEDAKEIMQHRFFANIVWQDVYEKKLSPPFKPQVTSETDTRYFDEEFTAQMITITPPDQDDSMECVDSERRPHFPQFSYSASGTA

As to `COc1ccc(-c2cc(=O)c3c(O)cc(O[C@@H]4O[C@H](CO[C@@H]5O[C@@H](C)[C@H](O)[C@@H](O)[C@H]5O)[C@@H](O)[C@H](O)[C@H]4O)cc3o2)cc1` [ACACIIN], the inhibition result (with PC-12 [1]; in assay [4]) was “Active” throughout. For the same compound, the result (in assay [2]; in assay [10]; in the assay on PC-12 [11]) was inactive. Besides, the outcome (in the assay with PC-12 [3]; in assay [6]; with PC-12 [7]) was Active. Moreover, the inhibition entry in the assay with PC-12 [5] is “Dose-dependent effect”. Moreover, the Activity with PC-12 [8] is 7.32%; in the assay on PC-12 [9] it was “Dose-dependent effect”; in the assay on PC-12 [12] it was 11.57%; in the assay on PC-12 [13], 20.52%; with PC-12 [14] it was “Dose-dependent effect”.
